Reference: ChEMBL document CHEMBL3526123, “Hepatobiliary disposition of 17-OHPC and taurocholate in fetal human hepatocytes: a comparison with adult human hepatocytes” (Drug Metab Dispos, 2013)

Legend:
Hepatocyte [1] = test: Total drug uptake in sandwich-cultured human fetal hepatocytes assessed per mg protein at 1 uM after 20 mins in presence of cyclosporine A by liquid scintillation counting method; assay type: ADME, cell-based
How it was run: (§1)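 Sandwich-cultured hepatocytes received 1 µM radiolabeled test compound in HBSS at 37°C, with or without cyclosporine A, verapamil or rifampin. After an ice-cold wash, efflux was started with Ca2+/Mg2+-free HBSS for 20 min. Media and lysates were counted by liquid scintillation. Total uptake is expressed as pmol/mg protein (Bradford), mean ± S.D.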

Hepatocyte [2] = test: Total drug uptake in sandwich-cultured human fetal hepatocytes assessed per mg protein at 1 uM after 20 mins in absence of cyclosporine A by liquid scintillation counting method; assay type: ADME, cell-based; how it was run: as §1
Hepatocyte [3] = test: Total drug uptake in sandwich-cultured human adult hepatocytes assessed per mg protein at 1 uM after 20 mins in presence of cyclosporine A by liquid scintillation counting method; assay type: ADME, cell-based; how it was run: as §1
Hepatocyte [4] = test: Total drug uptake in sandwich-cultured human adult hepatocytes assessed per mg protein at 1 uM after 20 mins in absence of cyclosporine A by liquid scintillation counting method; assay type: ADME, cell-based; how it was run: as §1
Hepatocyte [5] = test: Total drug uptake in sandwich-cultured human fetal hepatocytes assessed per mg protein at 1 uM after 20 mins in presence of verapamil by liquid scintillation counting method; assay type: ADME, cell-based; how it was run: as §1
Hepatocyte [6] = test: Total drug uptake in sandwich-cultured human fetal hepatocytes assessed per mg protein at 1 uM after 20 mins in absence of verapamil by liquid scintillation counting method; assay type: ADME, cell-based; how it was run: as §1
Hepatocyte [7] = test: Total drug uptake in sandwich-cultured human adult hepatocytes assessed per mg protein at 1 uM after 20 mins in presence of verapamil by liquid scintillation counting method; assay type: ADME, cell-based; how it was run: as §1
Hepatocyte [8] = test: Total drug uptake in sandwich-cultured human adult hepatocytes assessed per mg protein at 1 uM after 20 mins in absence of verapamil by liquid scintillation counting method; assay type: ADME, cell-based; how it was run: as §1
Hepatocyte [9] = test: Total drug uptake in sandwich-cultured human fetal hepatocytes assessed per mg protein at 1 uM after 20 mins in presence of rifampin by liquid scintillation counting method; assay type: ADME, cell-based; how it was run: as §1
Hepatocyte [10] = test: Total drug uptake in sandwich-cultured human fetal hepatocytes assessed per mg protein at 1 uM after 20 mins in absence of rifampin by liquid scintillation counting method; assay type: ADME, cell-based; how it was run: as §1
Hepatocyte [11] = test: Total drug uptake in sandwich-cultured human adult hepatocytes assessed per mg protein at 1 uM after 20 mins in presence of rifampin by liquid scintillation counting method; assay type: ADME, cell-based; how it was run: as §1
Hepatocyte [12] = test: Total drug uptake in sandwich-cultured human adult hepatocytes assessed per mg protein at 1 uM after 20 mins in absence of rifampin by liquid scintillation counting method; assay type: ADME, cell-based; how it was run: as §1
Hepatocyte [13] = test: Drug uptake in sandwich-cultured human fetal hepatocytes at 1 uM after 20 mins in presence of cold media at 4 degC by liquid scintillation counting method; assay type: ADME, cell-based
Hepatocyte [14] = test: Drug uptake in sandwich-cultured human fetal hepatocytes at 1 uM after 20 mins in presence of warm media at 37 degC by liquid scintillation counting method; assay type: ADME, cell-based
Hepatocyte [15] = test: Drug uptake in sandwich-cultured human adult hepatocytes at 1 uM after 20 mins in presence of cold media at 4 degC by liquid scintillation counting method; assay type: ADME, cell-based
How it was run: (§2)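 Sandwich-cultured hepatocytes were loaded for 20 min in standard HBSS containing 1 µM 17-OHPC and 1 µM TCA, at 37°C or at 4°C. Cells were washed ice-cold, and efflux was started with Ca2+/Mg2+-free HBSS at the matching temperature. Media and lysates were counted by liquid scintillation and normalized to protein. Triplicate treatments.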

Hepatocyte [16] = test: Drug uptake in sandwich-cultured human adult hepatocytes at 1 uM after 20 mins in presence of warm media at 37 degC by liquid scintillation counting method; assay type: ADME, cell-based; how it was run: as §2
Bile salt export pump [17] = target: T1, Bile salt export pump (Homo sapiens, UniProt O95342); test: Inhibition of ABCB11-mediated taurocholate efflux in sandwich-cultured human fetal hepatocytes at 0.5 to 10 uM; assay type: ADME, cell-based, Hepatocyte
How it was run: (§3)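 Sandwich-cultured hepatocytes (Matrigel overlay) were given 1 µM [3H]taurocholic acid in standard HBSS at 37°C, with or without increasing 17-OHPC or cyclosporine A (40 µM, positive control). Efflux was run in standard versus Ca2+/Mg2+-free HBSS, with inhibitor present. Canalicular efflux is the buffer difference, set to 100% in controls. Uptake was from scintillation counts normalized to Bradford protein. Triplicates; fetal n = 4, adult n = 6.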

Bile salt export pump [18] = target: T1, Bile salt export pump; test: Inhibition of ABCB11-mediated taurocholate total uptake in sandwich-cultured human fetal hepatocytes at >0.5 uM; assay type: ADME, cell-based, Hepatocyte; how it was run: as §3
Bile salt export pump [19] = target: T1, Bile salt export pump; test: Inhibition of ABCB11-mediated taurocholate efflux in sandwich-cultured human adult hepatocytes at 5 to 100 uM; assay type: ADME, cell-based, Hepatocyte; how it was run: as §3
Bile salt export pump [20] = target: T1, Bile salt export pump; test: Inhibition of ABCB11-mediated taurocholate total uptake in sandwich-cultured human adult hepatocytes at >50 uM; assay type: ADME, cell-based, Hepatocyte; how it was run: as §3
Hepatocyte [21] = test: Drug excretion in sandwich-cultured human adult hepatocytes assessed as mean biliary index; assay type: ADME, cell-based
How it was run: (§4)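 Sandwich-cultured hepatocytes (Matrigel overlay, 0.233 mg/ml) were rinsed twice and equilibrated 10 min at 37°C in standard or Ca2+/Mg2+-free HBSS. 1 µM [3H]taurocholate or [3H]17-OHPC in standard HBSS was then added. Accumulation was measured by scintillation counting and normalized to Bradford protein. BEI = (accumulation with Ca/Mg − accumulation without)/accumulation with Ca/Mg × 100. Reported as mean ± S.D. across cultures.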

Hepatocyte [22] = test: Drug excretion in sandwich-cultured human fetal hepatocytes assessed as mean biliary index; assay type: ADME, cell-based; how it was run: as §4
Hepatocyte [23] = test: Drug accumulation in sandwich-cultured human adult hepatocytes assessed per mg protein under Ca2+/Mg2+ conditions; assay type: ADME, cell-based
Hepatocyte [24] = test: Drug accumulation in sandwich-cultured human adult hepatocytes assessed per mg protein under Ca2+/Mg2+ free conditions; assay type: ADME, cell-based
Hepatocyte [25] = test: Drug accumulation in sandwich-cultured human fetal hepatocytes assessed per mg protein under Ca2+/Mg2+ conditions; assay type: ADME, cell-based
Hepatocyte [26] = test: Drug accumulation in sandwich-cultured human fetal hepatocytes assessed per mg protein under Ca2+/Mg2+ free conditions; assay type: ADME, cell-based
[27] = Cmax in adult human plasma; assay type: ADME, cell-free

T1 sequence (O95342 whole entry): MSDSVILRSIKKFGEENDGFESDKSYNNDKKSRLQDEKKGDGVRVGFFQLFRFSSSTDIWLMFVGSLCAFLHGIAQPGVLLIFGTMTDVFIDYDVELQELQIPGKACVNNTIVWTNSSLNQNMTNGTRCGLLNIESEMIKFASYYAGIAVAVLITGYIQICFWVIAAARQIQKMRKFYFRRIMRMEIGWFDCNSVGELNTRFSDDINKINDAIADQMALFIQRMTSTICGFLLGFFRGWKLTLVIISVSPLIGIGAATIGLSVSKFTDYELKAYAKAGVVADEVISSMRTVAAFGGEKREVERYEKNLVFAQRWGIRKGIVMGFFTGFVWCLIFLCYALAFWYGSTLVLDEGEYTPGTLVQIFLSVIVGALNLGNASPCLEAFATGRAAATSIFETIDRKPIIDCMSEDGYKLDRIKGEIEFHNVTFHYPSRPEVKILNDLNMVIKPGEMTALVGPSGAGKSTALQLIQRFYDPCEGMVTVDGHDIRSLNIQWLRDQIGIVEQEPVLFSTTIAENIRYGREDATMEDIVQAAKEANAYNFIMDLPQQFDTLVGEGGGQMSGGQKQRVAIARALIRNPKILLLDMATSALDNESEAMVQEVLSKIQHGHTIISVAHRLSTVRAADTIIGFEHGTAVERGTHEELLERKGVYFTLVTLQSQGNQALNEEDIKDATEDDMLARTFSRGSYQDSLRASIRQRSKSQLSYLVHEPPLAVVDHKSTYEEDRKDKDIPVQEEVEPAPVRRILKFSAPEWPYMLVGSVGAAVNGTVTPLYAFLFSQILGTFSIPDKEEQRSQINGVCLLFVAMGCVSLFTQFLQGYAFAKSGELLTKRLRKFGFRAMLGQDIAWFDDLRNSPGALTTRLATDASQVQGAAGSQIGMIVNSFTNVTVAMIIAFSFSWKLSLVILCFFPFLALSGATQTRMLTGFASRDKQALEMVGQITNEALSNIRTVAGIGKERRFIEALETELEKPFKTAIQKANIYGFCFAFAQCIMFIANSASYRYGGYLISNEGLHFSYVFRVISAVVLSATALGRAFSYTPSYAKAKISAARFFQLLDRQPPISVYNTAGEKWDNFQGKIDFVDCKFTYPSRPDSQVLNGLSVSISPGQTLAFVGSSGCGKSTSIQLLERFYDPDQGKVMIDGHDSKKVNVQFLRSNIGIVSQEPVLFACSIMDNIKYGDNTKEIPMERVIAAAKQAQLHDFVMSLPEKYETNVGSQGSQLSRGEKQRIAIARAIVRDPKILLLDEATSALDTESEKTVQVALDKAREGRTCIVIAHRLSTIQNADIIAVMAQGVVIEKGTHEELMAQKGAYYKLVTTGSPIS

**Q.** Which results are given for `[3H]C1C2=CC(=O)C([3H])C([3H])[C@]2(C)[C@H]2CC[C@@]3(C)[C@@H](CC[C@]3(O[14C](=O)CCCCC)C(C)=O)[C@@H]2C1[3H]` (some centres undefined)?
**A.** Drug uptake (Hepatocyte [1]): 304 pmol; Drug uptake (Hepatocyte [2]): 284 pmol; Drug uptake (Hepatocyte [3]): 494 pmol; Drug uptake (Hepatocyte [4]): 476 pmol; Drug uptake (Hepatocyte [5]): 281 pmol; Drug uptake (Hepatocyte [6]): 263 pmol; Drug uptake (Hepatocyte [7]): 347 pmol; Drug uptake (Hepatocyte [8]): 341 pmol; Drug uptake (Hepatocyte [9]): 241 pmol; Drug uptake (Hepatocyte [10]): 267 pmol; Drug uptake (Hepatocyte [11]): 565 pmol; Drug uptake (Hepatocyte [12]): 611 pmol

**Q.** Which Drug uptake (Hepatocyte [13]) does the source give for `CCCCCC(=O)O[C@]1(C(C)=O)CC[C@H]2[C@@H]3CCC4=CC(=O)CC[C@]4(C)[C@H]3CC[C@@]21C` [HYDROXYPROGESTERONE CAPROATE] here?
**A.** Its Drug uptake is “Not Active”.

**Q.** What about the Drug uptake (Hepatocyte [14]) of the same compound?
**A.** The Drug uptake was “Active”.

**Q.** And the Drug uptake (Hepatocyte [15])?
**A.** Its Drug uptake is “Not Active”.

**Q.** And the Drug uptake (Hepatocyte [16])?
**A.** The Drug uptake was “Active”.

**Q.** And the “inhibition (INH)” value (Bile salt export pump [17])?
**A.** The value was “Active”.

**Q.** And the “inhibition (INH)” value (Bile salt export pump [18])?
**A.** Its value is “Active”.

**Q.** And the “inhibition (INH)” value (Bile salt export pump [19])?
**A.** Its value is “Active”.

**Q.** What about the “inhibition (INH)” value (Bile salt export pump [20]) of the same compound?
**A.** The value was “Active”.

**Q.** And the Drug excretion (Hepatocyte [21])?
**A.** Its Drug excretion is 6.2%.

**Q.** What about the Drug excretion (Hepatocyte [22]) of the same compound?
**A.** The Drug excretion was 7%.

**Q.** What about the Drug uptake (Hepatocyte [23]) of the same compound?
**A.** The Drug uptake was 680 pmol.

**Q.** And the Drug uptake (Hepatocyte [24])?
**A.** Its Drug uptake is 628 pmol.

**Q.** What about the Drug uptake (Hepatocyte [25]) of the same compound?
**A.** The Drug uptake was 320 pmol.

**Q.** And the Drug uptake (Hepatocyte [26])?
**A.** The Drug uptake was 294 pmol.

**Q.** And the Cmax [27]?
**A.** The Cmax was 70 nM.

**Q.** And the Cmax (Cmax in human cord blood)?
**A.** Its Cmax is 20 nM.

**Q.** Which Drug uptake (Hepatocyte [13]) does the source give for `C[C@H](CCC(=O)NCCS(=O)(=O)O)[C@H]1CC[C@H]2[C@@H]3[C@H](O)C[C@@H]4C[C@H](O)CC[C@]4(C)[C@H]3C[C@H](O)[C@]12C` [TAUROCHOLIC ACID] here?
**A.** The Drug uptake was “Not Active”.

**Q.** And the Drug uptake (Hepatocyte [14])?
**A.** Its Drug uptake is “Active”.

**Q.** What about the Drug uptake (Hepatocyte [23]) of the same compound?
**A.** Its Drug uptake is 85 pmol.

**Q.** What about the Drug uptake (Hepatocyte [24]) of the same compound?
**A.** Its Drug uptake is 21 pmol.

**Q.** And the Drug uptake (Hepatocyte [25])?
**A.** Its Drug uptake is 34 pmol.

**Q.** What about the Drug uptake (Hepatocyte [26]) of the same compound?
**A.** The Drug uptake was 23 pmol.
